We go through two molecules from ChEMBL document CHEMBL1649124, “Genetic variability among ampC genes from acinetobacter genomic species 3” (Antimicrob Agents Chemother, 2009).

What all share (type): functional
For assay [1], the system named is Acinetobacter pittii. The assay is described as follows: Antibacterial activity against Acinetobacter genomosp. 3 isolate 52 by Etest method. The method, boiled down: (§1)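 MICs for AG3 clinical isolates were read by Etest following the manufacturer's instructions. Isolates were stored at –80°C in 10% Brucella glycerol broth before testing.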
Assay [2] concerns Acinetobacter pittii. Description: Antibacterial activity against Acinetobacter genomosp. 3 isolate 20 by Etest method. The method, boiled down:
as §1

Assay [3] has as its system Escherichia coli. The assay is described as follows: Antibacterial activity against Escherichia coli DH5alpha carrying ampC gene of Acinetobacter genomosp. 3 isolate 65 by Etest method. In a few lines: (§2)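 E. coli DH5α expressing the AG3 isolate ampC gene, PCR-amplified (high-fidelity system, 28 cycles) and cloned into BamHI/HindIII sites of pBGS18 (kanamycin marker) under the CTX-M-14 β-lactamase promoter. Grown at 37°C in LB, with kanamycin 50 µg/ml when needed. β-Lactam MICs determined by Etest per the manufacturer's instructions.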

In assay [4] the test system is Acinetobacter pittii. The assay is described as follows: Antibacterial activity against Acinetobacter genomosp. 3 isolate 67 by Etest method. In a few lines: as §1
In assay [5] the test system is Escherichia coli. Description: Antibacterial activity against Escherichia coli DH5alpha carrying ampC gene of Acinetobacter genomosp. 3 isolate 103 by Etest method. In a few lines:
as §2

In assay [6] the test system is Escherichia coli. Description: Antibacterial activity against Escherichia coli DH5alpha carrying ampC gene of Acinetobacter genomosp. 3 isolate 14 by Etest method. In a few lines:
as §2

Assay [7] concerns Acinetobacter pittii. Description: Antibacterial activity against Acinetobacter genomosp. 3 isolate 56 by Etest method. In a few lines: as §1
For assay [8], the system named is Acinetobacter pittii. Description: Antibacterial activity against Acinetobacter genomosp. 3 isolate 90 by Etest method. The method, boiled down: as §1
Assay [9] has as its system Escherichia coli. Description: Antibacterial activity against Escherichia coli DH5alpha carrying ampC gene of Acinetobacter genomosp. 3 isolate 20 by Etest method. In a few lines:
as §2

The subject of assay [10] is Escherichia coli. The assay is described as follows: Antibacterial activity against Escherichia coli DH5alpha carrying ampC gene of Acinetobacter genomosp. 3 isolate 56 by Etest method. The method, boiled down:
as §2

Assay [11] deals with Acinetobacter pittii. The assay is described as follows: Antibacterial activity against Acinetobacter genomosp. 3 isolate 65 by Etest method. The method, boiled down:
as §1

The test system of assay [12] is Acinetobacter pittii. The assay is described as follows: Antibacterial activity against Acinetobacter genomosp. 3 isolate 103 by Etest method. The method, boiled down:
as §1

Assay [13] relates to Acinetobacter pittii. Description: Antibacterial activity against Acinetobacter genomosp. 3 isolate 243 by Etest method. The method, boiled down:
as §1

Assay [14] concerns Acinetobacter pittii. Description: Antibacterial activity against Acinetobacter genomosp. 3 isolate 60 by Etest method. The method, boiled down:
as §1

Assay [15] concerns Escherichia coli. Description: Antibacterial activity against Escherichia coli DH5alpha by Etest method. The method, boiled down:
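E. coli DH5α host strain, grown at 37°C in LB medium. MICs of β-lactams determined by Etest following the manufacturer's instructions.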

Assay [16] deals with Acinetobacter pittii. Description: Antibacterial activity against Acinetobacter genomosp. 3 isolate 21 by Etest method. In a few lines:
as §1

Assay [17] concerns Acinetobacter pittii. Description: Antibacterial activity against Acinetobacter genomosp. 3 isolate 128 by Etest method. In a few lines: as §1
Assay [18] deals with Escherichia coli. Description: Antibacterial activity against Escherichia coli DH5alpha carrying ampC gene of Acinetobacter genomosp. 3 isolate 109 by Etest method. The method, boiled down: as §2
The subject of assay [19] is Acinetobacter pittii. The assay is described as follows: Antibacterial activity against Acinetobacter genomosp. 3 isolate 109 by Etest method. In a few lines: as §1
In assay [20] the test system is Escherichia coli. The assay is described as follows: Antibacterial activity against Escherichia coli DH5alpha carrying ampC gene of Acinetobacter genomosp. 3 isolate 195 by Etest method. The method, boiled down: as §2
In assay [21] the test system is Escherichia coli. Description: Antibacterial activity against Escherichia coli DH5alpha carrying ampC gene of Acinetobacter genomosp. 3 isolate 69 by Etest method. The method, boiled down: as §2
For assay [22], the system named is Acinetobacter pittii. Description: Antibacterial activity against Acinetobacter genomosp. 3 isolate 195 by Etest method. In a few lines: as §1
The subject of assay [23] is Acinetobacter pittii. The assay is described as follows: Antibacterial activity against Acinetobacter genomosp. 3 isolate 14 by Etest method. The method, boiled down:
as §1

In assay [24] the test system is Acinetobacter pittii. Description: Antibacterial activity against Acinetobacter genomosp. 3 isolate 69 by Etest method. In a few lines:
as §1

Values after ≈ are worked out from the molar mass of the structure shown.

Consider `CO/N=C(\C(=O)N[C@@H]1C(=O)N2C(C(=O)O)=C(COC(N)=O)CS[C@H]12)c1ccco1` [CEFUROXIME], for which the MIC against Acinetobacter pittii [1] worked out at 32 µg/mL (≈ 75.4 µM); against Acinetobacter pittii [2], 48 µg/mL (≈ 113 µM); in the assay with Escherichia coli [3] it was 4 µg/mL (≈ 9.43 µM); against Acinetobacter pittii [4] it was 48 µg/mL (≈ 113 µM); against Escherichia coli [5], 64 µg/mL (≈ 151 µM); against Escherichia coli [6], 64 µg/mL (≈ 151 µM). Also, the MIC against Acinetobacter pittii [7] is 16 µg/mL (≈ 37.7 µM); in the assay on Acinetobacter pittii [8] it was 16 µg/mL (≈ 37.7 µM); against Escherichia coli [9] it was 96 µg/mL (≈ 226 µM); against Escherichia coli [10], 48 µg/mL (≈ 113 µM); in the assay on Acinetobacter pittii [11] it was 24 µg/mL (≈ 56.6 µM); against Acinetobacter pittii [12], 48 µg/mL (≈ 113 µM). Moreover, the minimum inhibitory concentration (MIC) stood at 32 µg/mL (≈ 75.4 µM) against Acinetobacter pittii [13]; 64 µg/mL (≈ 151 µM) with Acinetobacter pittii [14]; 1.5 µg/mL (≈ 3.53 µM) with Escherichia coli [15]; 48 µg/mL (≈ 113 µM) against Acinetobacter pittii [16]; 32 µg/mL (≈ 75.4 µM) with Acinetobacter pittii [17]; 32 µg/mL (≈ 75.4 µM) in the assay on Escherichia coli [18]. The MIC came to 32 µg/mL (≈ 75.4 µM) against Acinetobacter pittii [19]; 48 µg/mL (≈ 113 µM) in the assay with Escherichia coli [20]; 32 µg/mL (≈ 75.4 µM) with Escherichia coli [21]; 64 µg/mL (≈ 151 µM) against Acinetobacter pittii [22]; 32 µg/mL (≈ 75.4 µM) against Acinetobacter pittii [23]; 32 µg/mL (≈ 75.4 µM) with Acinetobacter pittii [24].
On to `CCN1CCN(C(=O)N[C@@H](C(=O)N[C@@H]2C(=O)N3[C@@H]2SC(C)(C)[C@@H]3C(=O)O)c2ccccc2)C(=O)C1=O` [PIPERACILLIN], for which the MIC stood at 12 µg/mL (≈ 23.2 µM) with Acinetobacter pittii [1]; 24 µg/mL (≈ 46.4 µM) in the assay with Acinetobacter pittii [2]; 4 µg/mL (≈ 7.73 µM) against Escherichia coli [3]; 16 µg/mL (≈ 30.9 µM) with Acinetobacter pittii [4]; 4 µg/mL (≈ 7.73 µM) in the assay on Escherichia coli [5]; 4 µg/mL (≈ 7.73 µM) against Escherichia coli [6]. In addition, the minimal inhibitory concentration (MIC) was found to be 12 µg/mL (≈ 23.2 µM) against Acinetobacter pittii [7]; 12 µg/mL (≈ 23.2 µM) against Acinetobacter pittii [8]; 4 µg/mL (≈ 7.73 µM) in the assay on Escherichia coli [9]; 3 µg/mL (≈ 5.8 µM) in the assay with Escherichia coli [10]; 16 µg/mL (≈ 30.9 µM) with Acinetobacter pittii [11]; 24 µg/mL (≈ 46.4 µM) in the assay on Acinetobacter pittii [12]. The MIC amounted to 32 µg/mL (≈ 61.8 µM) against Acinetobacter pittii [13]; 24 µg/mL (≈ 46.4 µM) against Acinetobacter pittii [14]; 0.38 µg/mL (≈ 0.734 µM) with Escherichia coli [15]; 24 µg/mL (≈ 46.4 µM) in the assay on Acinetobacter pittii [16]; 12 µg/mL (≈ 23.2 µM) with Acinetobacter pittii [17]; 4 µg/mL (≈ 7.73 µM) against Escherichia coli [18]. Also, the MIC with Acinetobacter pittii [19] came to 16 µg/mL (≈ 30.9 µM); in the assay with Escherichia coli [20], 4 µg/mL (≈ 7.73 µM); in the assay on Escherichia coli [21] it was 3 µg/mL (≈ 5.8 µM); in the assay with Acinetobacter pittii [22] it was 24 µg/mL (≈ 46.4 µM); against Acinetobacter pittii [23], 16 µg/mL (≈ 30.9 µM); in the assay on Acinetobacter pittii [24] it was 16 µg/mL (≈ 30.9 µM).

The MIC is the lowest concentration found to suppress growth. Low values mean a more susceptible organism, high ones a less susceptible organism.
